Screens (PubChem BioAssay)
Hits are enriched below; roughly 3.3% of the tested compounds scored in any of these assays.
PRMT1 FP inh: PRMT1 (human) inhibition, primary screen; recombinant PRMT1, activity-based probe fluorescence polarization; inhibition, % at 2.79 µM; 1.3% of 370,000 active; AID 652257;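 active = inhibition above about 21% made by adding two undisclosed values, limit read from the data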
LEDGF integ inh: blocks HIV-1 LEDGF/p75-dependent DNA integration | inhibition, % at 3.7 µM | 0.64% of 370,000 active | TR-FRET IN-LEDGF/p75 DNA integration, Eu/Cy5;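 active = inhibition above the screen-wide mean plus 3 SD, cut at about 13% in these data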;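 note: signal is the Cy5 over europium emission ratio at 671 and 618 nm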
UHRF1 MBD2 ctr: human UHRF1 methylated DNA binding inhibitors. Q96T88. UHRF1 binding to methylated oligo, TR-FRET. inhibition, % at 4.4 µM. 0.75% of 370,000 active. AID 687016; in the data active = inhibition above about 21%;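 note: UHRF1 SRA domain binding a hemimethylated CpG hairpin DNA probe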
SIAE primary: blocks human sialic acid acetylesterase; SIAE FP-Rh probe binding, fluorescence polarization; Q9HAT2; 0.69% of 370,000 active; inhibition, % at 9.66 µM;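 active = inhibition above a cutoff: mean of compounds within the control limits plus 3 SD of those, cut at about 17% in these data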
Target sequence (Q9HAT2 whole entry, looked up): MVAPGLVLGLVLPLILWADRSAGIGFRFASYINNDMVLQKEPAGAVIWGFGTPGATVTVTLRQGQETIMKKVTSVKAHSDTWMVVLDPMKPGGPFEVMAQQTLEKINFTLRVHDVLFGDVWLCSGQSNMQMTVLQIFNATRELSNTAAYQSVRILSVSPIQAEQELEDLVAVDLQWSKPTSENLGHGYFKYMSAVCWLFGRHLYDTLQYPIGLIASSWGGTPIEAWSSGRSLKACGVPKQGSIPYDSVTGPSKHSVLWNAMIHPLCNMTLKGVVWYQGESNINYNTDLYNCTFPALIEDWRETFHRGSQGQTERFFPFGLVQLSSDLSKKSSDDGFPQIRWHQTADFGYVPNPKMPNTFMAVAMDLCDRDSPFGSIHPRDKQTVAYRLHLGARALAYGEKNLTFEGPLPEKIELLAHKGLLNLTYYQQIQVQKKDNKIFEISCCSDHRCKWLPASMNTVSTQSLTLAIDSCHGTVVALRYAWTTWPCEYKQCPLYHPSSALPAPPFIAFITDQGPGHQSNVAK
TDP2 absorb: TDP2 (human) inhibition, absorbance primary screen; recombinant TDP2, T5PNP hydrolysis, p-nitrophenol absorbance 415 nm; O95551; inhibition, % at 12.8 µM; AID 720702; 0.34% of 370,000 active;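 active = inhibition above the mean of all tested compounds plus 3 SD, set per campaign, cut at about 25% in these data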
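System – recombinant human TDP2 · Amount – 120 nM TDP2 per well · Buffer or medium – Mg2+-containing Tris-HCl buffer, pH 7.5 · Reagent – T5PNP substrate, 5 mM · Dosing – 12.8 µM single point, 1% DMSO · Incubation – 2 h at 37 °C · Measured by – epi absorbance · Read-out basis – percent inhibition · Benchmarks – high control without enzyme, low control DMSO plus TDP2 · Repeats – singlicate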
MBD2 DNA inh: blocks human MBD2 binding to methylated DNA. AID 686964. 0.31% of 370,000 active. inhibition, % at 4.4 µM. TR-FRET, MBD2 binding to methylated oligonucleotide. Q9UBB5; in the data active = inhibition above about 13%
Large screens that a line does not name were inactive.

Oc1ccc(-c2cnns2)c(O)c1	PRMT1 FP inh 23.9
CC(=O)CC[C@H]1CC[C@]2(CCCN(C(=O)C(C)(C)C)C2)O1	none
Cc1cc2oc(=O)sc2cc1NS(=O)(=O)c1ccccc1	PRMT1 FP inh 92
CCCC[C@@H]1C(=O)N2N=Cc3ccccc3[C@H]2N2N=Cc3ccccc3[C@@H]12	none
COc1ccccc1NC(=O)COC(=O)c1cc([N+](=O)[O-])ccc1N1CCCC1	UHRF1 MBD2 ctr 35.4
CCn1c2ccccc2c2cc(NC(C)=O)ccc21	none
O=C(NCC(c1ccco1)N1CCc2ccccc21)c1cccc([N+](=O)[O-])c1 (stereo not given)	none
Nc1nc(=S)c2ncn(C3OC(CO)C(O)C3O)c2[nH]1 (stereo not given)	PRMT1 FP inh 23
CCOC(=O)c1sc2cc([N+](=O)[O-])cc(SCC(=O)OC)c2c1N	PRMT1 FP inh 23.0
CC(C)CCN(CCC(C)C)C(CO)(CO)CO	UHRF1 MBD2 ctr 21.5
O=C(COc1ccc(Cl)cc1)OCc1ccc(Cl)cc1	UHRF1 MBD2 ctr 40
CCCCNC(=O)C[C@@H]1C(=O)N2CCCC3=C2[C@@]1(C(=O)OCC)CCC3	none
O=C(CSc1nc2ccccc2s1)N1CCCCC1	UHRF1 MBD2 ctr 41.6
Cc1ccc(NC(=O)COC(=O)/C=C/c2ccco2)cc1S(=O)(=O)N(C)C	PRMT1 FP inh 21.2
O=C(NCCN1CCC(Cc2ccccc2)CC1)C1CCCN(S(=O)(=O)c2ccc(Br)s2)C1 (stereo not given)	none
CCC(C)N(C(=O)c1ccc(CNC(=O)c2cccc(Br)c2)cc1)C(C)CC (stereo not given)	none
CN(Cc1ccco1)S(=O)(=O)c1cc(F)ccc1CN1C(=O)c2cccnc2C1=O	UHRF1 MBD2 ctr 24
CC(=O)N1CCC(=NNc2ccnc3cc(Cl)ccc23)CC1	none
O=C(O)CN1C(=O)/C(=C\c2cc(Br)ccc2OCc2ccc([N+](=O)[O-])cc2)SC1=S	PRMT1 FP inh 24.1
CCOC(=O)c1c(NC(=O)COC(=O)c2cnccn2)sc(C(=O)NC)c1C	none
O=C(Nc1cccc(-c2csc(Nc3ccc(Cl)cc3)n2)c1)c1cccc(C(F)(F)F)c1	none
Cc1nn2cc(-c3ccccc3)nc2[nH]c1=O	SIAE primary 22.2
CCCCCCCCCCCCCCCC[n+]1ccc(/C=N/O)cc1	SIAE primary 67.6
COCCCNC(=O)C[C@H]1C[C@@]2(C(=O)OC)C(=C[C@H](C(C)C)O[C@@H]2C2CC2)N(Cc2ccc3c(c2)OCO3)C1=O	none
Cc1ccc(C(=O)Oc2coc(CSc3ncccn3)cc2=O)cc1[N+](=O)[O-]	none
Cc1ccc(C(=O)NCc2ccc3c(c2)OCO3)c(C)c1	none
CCC[C@H]1[C@@H](NC(=O)/C=C/c2ccccc2)CC[C@@]23CCCN2C(=O)CCC[C@@H]13	none
CN(Cc1ccccc1F)C(=O)C1CCCN(c2ncccn2)C1 (stereo not given)	none
CCOC(=O)c1ccc2c(c1)C1C=CCC1C(C(=O)OCC)N2 (stereo not given)	PRMT1 FP inh 23
COC(=O)[C@]12C[C@H](CC(=O)NCc3cccc(C(F)(F)F)c3)C(=O)N(CCc3ccc(OC)c(OC)c3)C1=C[C@H](C1CCCC1)O[C@@H]2C	none
Cc1ccccc1C(=O)NC1CCCCN(Cc2cccc(C(F)(F)F)c2)C1=O (stereo not given)	none
O=C(NC(=S)Nc1ccc(F)c([N+](=O)[O-])c1)c1ccccc1F	PRMT1 FP inh 33
CCc1c(O)nc(SCC(=O)c2ccccc2)n(-c2ccccc2)c1=O	PRMT1 FP inh 24
COc1ccc(CCN2C(=O)CC(C(N)=O)SC2=Nc2ccccc2)cc1 (stereo not given)	none
Cc1cccn2c(=O)c3cc(C(=O)NC4CCCC4)n(C)c3nc12	none
[S-]C(=Nc1ccc(Cl)cc1)N[n+]1ccccc1	UHRF1 MBD2 ctr 58
Cc1ccc(C(=O)NCC(=O)O)o1	LEDGF integ inh 52
Brc1ccc(C2=CC(c3cccs3)n3ncnc3N2)cc1 (stereo not given)	PRMT1 FP inh 94.7
Cc1ccc2c(c1)sc[n+]2Cc1ccccc1	PRMT1 FP inh 64
Clc1ccc(N2CCN(Cc3c[nH]c4ncccc34)CC2)cc1	UHRF1 MBD2 ctr 23
COC(=O)C1CN(Cc2ccc(C)cc2)CCS(=O)(=O)N1Cc1cn(Cc2ccc(C)cc2)nn1 (stereo not given)	none
CC(CCc1ccccc1)NC(=O)CN1CCN(c2ccc(O)cc2)CC1 (stereo not given)	PRMT1 FP inh 22.5
Cc1ccc(NC(=O)COc2ccc3oc4c(c3c2)CCCC4)nc1	UHRF1 MBD2 ctr 25.5
Cc1cccc2cc(CN(Cc3ccco3)C(=O)c3cccs3)c(=O)[nH]c12	none
C#CCNC(=O)C[C@H]1C[C@@]2(C(=O)OC)C(=C[C@H](C(C)C)O[C@@H]2C2CC2)N(Cc2cccc3ccccc23)C1=O	none
COc1cc(-c2c(C(=O)c3ccccc3)[nH]c(N)c2C(N)=O)ccc1F	UHRF1 MBD2 ctr 95
CC1(C(=O)N2CCC(Oc3cccnc3)CC2)CC1	none
N#Cc1ccc2c(c1)nnn2-c1ccccc1	none
CN(CC(=O)Nc1ccccc1Cl)C(=O)c1cccc(-n2cccc2)c1	none
COC(=O)[C@@]12CCCCC3=C1N(CCC3)C(=O)[C@H]2CC(=O)N1CCN(C(=O)C2CC2)CC1	none
C/C=C/C=C\C(=O)Nc1cccc(C2=NOC3(C2)C[C@@H](C(N)=O)N(C(=O)c2cc([N+](=O)[O-])cc([N+](=O)[O-])c2C)C3)c1 (stereo not given in full)	PRMT1 FP inh 24.5
Cc1ccc(-c2cc(C(=O)NN=Cc3ccc(N(C)C)cc3)[nH]n2)cc1C	none
CC(C)N(C(=O)[C@H]1C[C@H](CC(=O)NCCCN(C)C)C(=O)N2CCc3c([nH]c4cc(CCC(=O)N(C)C)ccc34)[C@]12C)C(C)C	UHRF1 MBD2 ctr 21.0
CC(C)C[C@@H](CN1CCC[C@@H]1CN1C(=O)C(=O)NC[C@@H]1Cc1ccccc1)N1C[C@H](Cc2ccccc2)N(CC2CCCCC2)C(=O)C1=O	UHRF1 MBD2 ctr 54
COc1ccc(NC(=O)CN2CCN(c3ccccc3C)CC2)cc1	UHRF1 MBD2 ctr 79.2
Nc1ncnc2c1ncn2[C@@H]1O[C@H](C(=O)NS(=O)(=O)c2ccccc2[N+](=O)[O-])[C@@H](O)[C@H]1O	none
CCNC(=S)N/N=C(\C)c1cc2ccccc2o1	none
Cc1ccc(C(=O)N/N=C\c2ccc(Br)o2)o1	none
CN1C(=O)c2cc(NC(=O)Nc3ccccc3)ccc2OC[C@H]2O[C@@H](CC(=O)Nc3cc(F)ccc3F)CC[C@@H]21	none
CC(C)(C)C(=O)OC12CCCN(C1)/C(=C/c1cccnc1)C2 (stereo not given)	none
CCc1ccc2nc(Nc3ccc(OC)cc3OC)c(C#N)cc2c1	UHRF1 MBD2 ctr 22.3
